Assay results as given in ChEMBL document CHEMBL3526048, “In vitro metabolism of rivoglitazone, a novel peroxisome proliferator-activated receptor γ agonist, in rat, monkey, and human liver microsomes and freshly isolated hepatocytes” (Drug Metab Dispos, 2011).

Experiments:
[1] = Retention time of the compound by LC-MS/MS analysis; assay type: physicochemical
Procedure, shortened: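 LC-MS/MS used a YMC-Pack ODS-A column (1.5 × 150 mm, 5 μm) at 30°C, 0.1 ml/min. Mobile phase was water and acetonitrile, each with 0.01% TFA. Gradient: 12→60% B over 30 min, →90% B over 5 min, hold 5 min. Detection was UV 220 nm with positive ESI Q-TOF (capillary 3300 V, cone 45 V), collision energy 20 eV and xenon as collision gas.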

[2] = molecular target: T1, UDP-glucuronosyltransferase 1A3 (Homo sapiens, UniProt P35503); test: Activity of human UGT1A3 expressed in microsomes isolated from baculovirus infected insect cell assessed as enzyme-mediated 2-mercapto-3-(4-((6-methoxy-1-methyl-1H-benzo[d]imidazol-2-yl)methoxy)phenyl)propanoic acid formation at 20 uM after 4 hrs by radio-HPLC/LC-MS/MS analysis in presence of UDPGA, UDPGA/SAM and NADPH-generating system in presence of UDPGA and UDPGA/SAM; assay type: ADME
T1 sequence (P35503 whole entry): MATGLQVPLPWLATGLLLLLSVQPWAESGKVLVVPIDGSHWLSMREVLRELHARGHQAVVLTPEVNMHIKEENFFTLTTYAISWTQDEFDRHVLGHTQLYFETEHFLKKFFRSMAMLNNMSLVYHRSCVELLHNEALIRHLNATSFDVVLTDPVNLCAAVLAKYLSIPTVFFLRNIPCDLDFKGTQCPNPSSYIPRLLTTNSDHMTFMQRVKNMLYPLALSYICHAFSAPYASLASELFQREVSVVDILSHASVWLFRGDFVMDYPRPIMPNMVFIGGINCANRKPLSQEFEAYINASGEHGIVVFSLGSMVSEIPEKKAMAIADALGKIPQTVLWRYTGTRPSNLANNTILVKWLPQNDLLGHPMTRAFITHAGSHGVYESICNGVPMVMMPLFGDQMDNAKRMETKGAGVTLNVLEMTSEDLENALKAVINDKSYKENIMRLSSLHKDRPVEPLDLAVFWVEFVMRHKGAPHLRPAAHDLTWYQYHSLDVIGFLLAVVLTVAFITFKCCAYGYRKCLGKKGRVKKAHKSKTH
Procedure, shortened: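 Alamethicin (50 μg/mg protein, 15 min on ice) pretreated expressed human UGT microsomes (1 mg/ml protein) from baculovirus-infected insect cells. Incubation with [¹⁴C]rivoglitazone (20 μM) in 100 mM Tris-HCl (pH 7.5) with 10 mM MgCl₂, started by 5 mM UDPGA, 4 h at 37°C with shaking. UGT insect-cell control supersomes were run alongside. Acetonitrile stop, concentrated supernatant analysed by radio-HPLC, LC-MS and LC-MS/MS.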

[3] = Drug metabolism in monkey hepatocytes assessed as formation of 5-(4-((6-hydroxy-1-methyl-1H-benzo[d]imidazol-2-yl)methoxy)benzyl)thiazolidine-2,4-dione at 30 uM after 3 hrs by radio-HPLC/LC-MS/MS analysis in presence of NADPH-generating system and NADPH-generating system/SAM; settings: cynomolgus monkey
[4] = Drug metabolism in human hepatocytes assessed as formation of 2-mercapto-3-(4-((6-methoxy-1-methyl-1H-benzo[d]imidazol-2-yl)methoxy)phenyl)propanoic acid at 30 uM after 3 hrs by radio-HPLC/LC-MS/MS analysis in presence of UDPGA, UDPGA/SAM and NADPH-generating system; assay type: ADME, cell-based, Hepatocyte
[5] = molecular target: T2, UDP-glucuronosyltransferase 2B17 (Homo sapiens, UniProt O75795); test: Activity of human UGT2B17 expressed in microsomes isolated from baculovirus infected insect cell assessed as enzyme-mediated (2S,3S,4S,5R,6R)-3,4,5-trihydroxy-6-(5-(4-((6-methoxy-1-methyl-1H-benzo[d]imidazol-2-yl)methoxy)benzyl)-2,4-dioxothiazolidin-3-yl)tetrahydro-2H-pyran-2-carboxylic acid formation at 20 uM after 4 hrs by radio-HPLC/LC-MS/MS analysis in presence of UDPGA; assay type: ADME
T2 sequence (O75795 whole entry): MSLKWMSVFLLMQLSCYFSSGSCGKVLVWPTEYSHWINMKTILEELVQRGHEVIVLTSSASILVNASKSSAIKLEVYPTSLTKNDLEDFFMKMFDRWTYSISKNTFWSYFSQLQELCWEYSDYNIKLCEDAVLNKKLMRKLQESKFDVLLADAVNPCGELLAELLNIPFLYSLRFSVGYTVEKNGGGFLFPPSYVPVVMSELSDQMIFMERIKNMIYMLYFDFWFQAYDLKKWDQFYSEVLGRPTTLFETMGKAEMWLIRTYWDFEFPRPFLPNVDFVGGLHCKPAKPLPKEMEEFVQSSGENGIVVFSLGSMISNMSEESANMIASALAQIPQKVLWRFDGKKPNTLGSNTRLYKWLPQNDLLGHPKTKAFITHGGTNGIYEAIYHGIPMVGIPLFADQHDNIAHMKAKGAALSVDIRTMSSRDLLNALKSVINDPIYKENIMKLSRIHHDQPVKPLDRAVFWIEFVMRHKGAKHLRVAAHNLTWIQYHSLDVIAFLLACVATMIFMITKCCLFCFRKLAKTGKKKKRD

Cytochrome P450 2C8 = molecular target: T3, Cytochrome P450 2C8 (Homo sapiens, UniProt P10632); test: Activity of human CYP2C8 expressed in microsomes isolated from baculovirus infected insect cell assessed as enzyme-mediated 2-hydroxy-3-(4-((6-methoxy-1-methyl-1H-benzo[d]imidazol-2-yl)methoxy)phenyl)propanamide formation at 20 uM after 2 hrs by radio-HPLC/LC-MS/MS analysis in presence of NADPH-generating system and NADPH-generating system/SAM; assay type: ADME
T3 sequence (P10632 whole entry): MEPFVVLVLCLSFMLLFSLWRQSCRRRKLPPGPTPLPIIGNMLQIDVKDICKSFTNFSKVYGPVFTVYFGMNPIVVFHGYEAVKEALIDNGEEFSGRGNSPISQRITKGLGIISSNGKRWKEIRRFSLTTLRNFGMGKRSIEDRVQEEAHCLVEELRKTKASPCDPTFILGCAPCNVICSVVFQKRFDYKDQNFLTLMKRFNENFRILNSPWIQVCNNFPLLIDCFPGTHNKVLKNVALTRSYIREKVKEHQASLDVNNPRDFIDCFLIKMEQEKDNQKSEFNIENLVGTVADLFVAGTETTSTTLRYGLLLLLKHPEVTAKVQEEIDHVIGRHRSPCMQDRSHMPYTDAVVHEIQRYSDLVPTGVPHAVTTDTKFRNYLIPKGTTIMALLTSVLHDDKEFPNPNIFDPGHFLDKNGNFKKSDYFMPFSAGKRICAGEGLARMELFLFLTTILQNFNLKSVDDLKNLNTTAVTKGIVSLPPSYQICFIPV
Procedure, shortened: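 Baculovirus/insect-cell microsomes expressing single human CYPs, 1 mg/ml protein, with 50 mM potassium phosphate (pH 7.4) or 100 mM Tris-HCl (pH 7.5). NADPH-generating system: 2 mM NADP⁺, 20 mM glucose 6-phosphate, 2 units/ml G6PDH, 10 mM MgCl₂. [¹⁴C]rivoglitazone at 20 μM, 2 h at 37°C with shaking. Control used insect-cell control supersomes. Stopped with acetonitrile; supernatant concentrated under nitrogen; metabolites analysed by radio-HPLC, LC-MS and LC-MS/MS.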

[6] = Drug metabolism in monkey hepatocytes assessed as formation of 5-(4-((6-methoxy-1H-benzo[d]imidazol-2-yl)methoxy)benzyl)thiazolidine-2,4-dione at 30 uM after 3 hrs by radio-HPLC/LC-MS/MS analysis in presence of NADPH-generating system and NADPH-generating system/SAM; settings: cynomolgus monkey

Question: With `COc1ccc2nc(COc3ccc(CC(S)C(=O)O)cc3)n(C)c2c1` (configuration not stated) as the compound, how does the Retention_time [1] read?
Answer: The Retention_time was 23.9 min.

Question: For `COc1ccc2nc(COc3ccc(C[14CH]4SC(=O)NC4=O)cc3)n(C)c2c1.Cl` (racemic), which Drug metabolism [2] is on record?
Answer: Its Drug metabolism is “metabolite_detected”.

Question: And the Drug metabolism [3]?
Answer: Its Drug metabolism is “metabolite_detected”.

Question: What about the Drug metabolism [4] of the same compound?
Answer: Its Drug metabolism is “metabolite_not_detected”.

Question: And the Drug metabolism [5]?
Answer: Its Drug metabolism is “metabolite_not_detected”.

Question: What about the Drug metabolism (Cytochrome P450 2C8) of the same compound?
Answer: The Drug metabolism was “metabolite_detected”.

Question: And the Drug metabolism [6]?
Answer: The Drug metabolism was “metabolite_not_detected”.
